According to ChEMBL document CHEMBL1154185 (J Med Chem, 2009):
Active and inactive are the calls of the source.

How the values were obtained:
U-373MG ATCC [1] = assay: Cytostatic activity against proapoptotic stimuli-resistant human U373 cells at 5 uM after 72 hrs by quantitative video microscopy; assay type: functional, cell-based
How it was run: (§1)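 Phase-contrast time-lapse videomicroscopy with 5 μM for 72 h vs untreated control. Growth level = cell count in last frame / first frame (0 h). Global growth ratio compares treated with control growth level. Counts done in triplicate with an interactive tool. Morphology followed over the same period.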

[2] = Growth inhibition of human WS1 cells after 72 hrs by MTT assay; assay type: cell-based; settings: WS1, 72 h
How it was run: (§2)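 Cells plated 24 h in 96-well plates (10,000-40,000 cells/mL by cell type) in MEM (5% or 10% heat-inactivated FBS; with 100 μM non-essential amino acids for WI-38 and NHDF) or RPMI 10% FBS (A549), then exposed 72 h to compound up to 100 μM; MTT reduction read at 570 nm (reference 630 nm); sextuplicate.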

U-373MG ATCC [3] = assay: Reduction of colony formation in undifferentiated proapoptotic stimuli-resistant human U373 cells at 5 uM under anchorage-independent culture conditions by quantitative video microscopy; assay type: functional, cell-based
Mus musculus = assay: Toxicity in iv dosed mouse assessed as reduction of body weight at 5 to 80 mg/kg, iv administered once daily for 5 consecutive days measured after 28 days; assay type: organism-based; set-up: dose 5-80 mg/kg, route intravenous; settings: in vivo, 672 h
How it was run: (§3)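 Healthy mice given compound i.v. (tail vein) in 50 μL saline once daily for 5 consecutive days (Monday-Friday) at 5, 10, 20, 40 or 80 mg/kg; 3 mice per group; body weight and survival followed over 28 days; MTD defined as dose just below lowest dose killing at least one mouse; means ± SEM.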

U-373MG ATCC [4] = assay: Cytotoxic activity against proapoptotic stimuli-resistant human U373 cells assessed as induction of cell death at 5 uM after 72 hrs by quantitative video microscopy; assay type: functional, cell-based; how it was run: as §1
U-373MG ATCC [5] = assay: Increase in actin cytoskeleton rigidity in proapoptotic stimuli-resistant human U373 cells at 5 uM after 6 hrs by fluorescence microscopy
A549 [6] = assay: Reduction of colony formation in undifferentiated proapoptotic stimuli-resistant human A549 cells at 5 uM under anchorage-independent culture conditions by quantitative video microscopy; assay type: functional, cell-based
How it was run: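 Soft-agar (anchorage-independent) culture of A549 cells, without or with 5 μM, for 38 days after plating. Colonies counted in three 0.4 mm² areas per condition, experiment in hexaplicate. Means ± SEMs.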

U-373MG ATCC [7] = assay: Induction of non-apoptotic cell death in human U373 cells at 50 uM after 72 hrs by annexin-V/propidium iodide staining based flow cytometry; assay type: functional
How it was run: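 Flow cytometry with annexin-V/propidium iodide double staining after 72 h. U373 given 0, 5 or 50 μM; MCF-7 treated 72 h with a 1 μM pro-apoptotic positive control. Early apoptosis = AV+/PI−, late = AV+/PI+, non-apoptotic death = AV−/PI+. Means ± SEMs.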

U-373MG ATCC [8] = assay: Increase in polymerized actin levels in proapoptotic stimuli-resistant human U373 cells at 5 uM after 6 hrs by fluorescence microscopy; assay type: functional, cell-based
How it was run: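 U373 cells, untreated or exposed to 5 μM for 6 h, stained and imaged by computer-assisted fluorescence microscopy. Fibrillar (polymerized) actin labelled with Alexa Fluor488-phallacidin (green); globular actin with Alexa Fluor594-DNase I (red).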

B16-F10 [9] = assay: Antitumor activity against mouse B16F10 cells implanted in B6D2F1 mouse assessed as increase in mouse survival at 40 mg/kg, iv administered thrice weekly for 3 consecutive weeks starting from 5th day post tumor grafting; assay type: functional, organism-based; set-up: dose 40 mg/kg
How it was run: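 Female B6D2F1 mice (17-19 g) received stereotactic brain implants of B16F10 melanoma cells, all on the same day. Treatment started on day 5 post-graft: 40 mg/kg i.v. (tail vein) in 50 μL, Mon/Wed/Fri for 3 consecutive weeks. Controls received 50 μL saline i.v.; the reference arm got cisplatin 5 mg/kg i.p. on the same schedule. 11 mice per group; survival analysed.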

A549 [10] = assay: Growth inhibition of proapoptotic stimuli-resistant human A549 cells after 72 hrs by MTT assay; assay type: functional, cell-based; settings: Homo sapiens, A549, 72 h; how it was run: as §2
NHDF = assay: Growth inhibition of human NHDF after 72 hrs by MTT assay; assay type: cell-based; how it was run: as §2
A549 [11] = assay: Reduction of colony formation in undifferentiated proapoptotic stimuli-resistant human A549 cells at 5 uM under anchorage-independent culture conditions by quantitative video microscopy
B16-F10 [12] = assay: Antitumor activity against mouse B16F10 cells implanted in iv dosed B6D2F1 mouse assessed as active dose increasing mouse survival administered thrice weekly for 3 consecutive weeks starting from 5th day post tumor grafting; assay type: functional
U-373MG ATCC [13] = assay: Inhibition of cytokinesis in proapoptotic stimuli-resistant human U373 cells at 5 uM after 72 hrs by quantitative video microscopy; assay type: functional, cell-based
How it was run: (§4)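 Quantitative videomicroscopy with 5 μM for 72 h. Mitoses counted within a 2 mm² frame over the 72 h observation. Single cells in treated colonies were tracked at high magnification to follow mitosis and cytokinesis over time.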

U-373MG ATCC [14] = assay: Inhibition of cell migration of proapoptotic stimuli-resistant human U373 cells at 5 uM by quantitative video microscopy; assay type: functional, cell-based
How it was run: (§5)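 Quantitative videomicroscopy of cells untreated or given 0.5 or 5 μM. Migration scored as MRDO, the greatest linear distance each single cell travels from its origin, over 12 or 24 h of observation. Means ± SEMs.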

[15] = Reduction in mitosis occurrence in proapoptotic stimuli-resistant human U373 cells at 5 uM after 72 hrs by quantitative video microscopy; assay type: functional, U-373MG ATCC; set-up: scale not given: the % may be the effect or the level left
How it was run: (§6)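 Cells treated 72 h with 5 μM compound and filmed by computer-assisted phase-contrast videomicroscopy; mitoses counted within a 2 mm² frame over the 72 h observation period, compared with untreated control.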

A549 [16] = assay: Cytotoxic activity against proapoptotic stimuli-resistant human A549 cells assessed as induction of cell death at 5 uM after 72 hrs by quantitative video microscopy; assay type: functional, cell-based; how it was run: as §1
SK-MEL-28 = assay: Growth inhibition of proapoptotic stimuli-resistant human SK-MEL-28 cells after 72 hrs by MTT assay; assay type: functional, cell-based; settings: Homo sapiens, SK-MEL-28, 72 h
How it was run: (§7)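 MTT assay. Cells were plated at 10,000–40,000 cells/mL and left 24 h to attach, then exposed to compound for 72 h (untreated controls). Formazan was read at 570 nm (reference 630 nm). Tested up to 10 μM (first panel) or up to 100 μM (second panel). Sextuplicate. U373 grown in MEM + 5% FBS; Hs683, SK-MEL-28 and B16F10 in RPMI + 10% FBS.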

[17] = Growth inhibition of proapoptotic stimuli-sensitive human Hs683 cells after 72 hrs by MTT assay; assay type: functional, cell-based, Hs 683; settings: Homo sapiens, Hs 683, 72 h; how it was run: as §7
A549 [18] = assay: Inhibition of cell migration of proapoptotic stimuli-resistant human A549 cells at 5 uM by quantitative video microscopy; assay type: functional, cell-based; how it was run: as §5
[19] = Growth inhibition of proapoptotic stimuli-resistant human U373 cells after 72 hrs by MTT assay; assay type: functional, cell-based, U-373MG ATCC; settings: Homo sapiens, U373 MG, 72 h; how it was run: as §7
A549 [20] = assay: Cytostatic activity against proapoptotic stimuli-resistant human A549 cells at 5 uM after 72 hrs by quantitative video microscopy; assay type: functional, cell-based; how it was run: as §1
A549 [21] = assay: Inhibition of cytokinesis in proapoptotic stimuli-resistant human A549 cells at 5 uM after 72 hrs by quantitative video microscopy; assay type: functional, cell-based; how it was run: as §4
[22] = Growth inhibition of proapoptotic stimuli-resistant human OE21 cells after 72 hrs by MTT assay; assay type: functional, cell-based; settings: Homo sapiens, OE21, 72 h
[23] = Toxicity in iv dosed mouse administered once daily for 5 consecutive days measured after 28 days; assay type: organism-based; settings: in vivo; how it was run: as §3
U-373MG ATCC [24] = assay: Reduction of colony formation in undifferentiated proapoptotic stimuli-resistant human U373 cells at 0.5 uM under anchorage-independent culture conditions by quantitative video microscopy; assay type: functional, cell-based
A549 [25] = assay: Reduction in mitosis occurrence in proapoptotic stimuli-resistant human A549 cells at 5 uM after 72 hrs by quantitative video microscopy; assay type: functional; set-up: scale not given: the % may be the effect or the level left; how it was run: as §6
[26] = Growth inhibition of human WI38 cells after 72 hrs by MTT assay; assay type: cell-based; settings: WI-38, 72 h; how it was run: as §2
A549 [27] = assay: Increase in polymerized actin levels in proapoptotic stimuli-resistant human A549 cells at 5 uM after 6 hrs by fluorescence microscopy; assay type: functional, cell-based
B16-F10 [28] = assay: Growth inhibition of proapoptotic stimuli-sensitive mouse B16F10 cells after 72 hrs by MTT assay; assay type: functional, cell-based; settings: Mus musculus, B16-F10, 72 h; how it was run: as §7

With `O[C@H]1[C@H]2c3cc4c(cc3CN3CCC(=C[C@@H]1O)[C@H]23)OCO4` [LYCORINE] the Activity (U-373MG ATCC [1]) was “Active”, the IC50 [2] was over 100 µM and the Activity (U-373MG ATCC [3]) was “Active”. For the same compound, the Activity (Mus musculus) was “Non-toxic”, the Activity (U-373MG ATCC [4]) was “inactive” and the Activity (U-373MG ATCC [5]) was “Active”. The Activity (A549 [6]) was “Active”, the Activity (U-373MG ATCC [7]) was “Active” and the Activity (U-373MG ATCC [8]) was “Active”. For the same compound, the Activity (B16-F10 [9]) was “Active”, the IC50 (A549 [10]) was 4.3 µM and the IC50 (NHDF) was over 100 µM. The Activity (A549 [11]) was “Active”, the Dose (B16-F10 [12]) was 40 mg/kg and the Activity (U-373MG ATCC [13]) was “Active”. The Activity (U-373MG ATCC [14]) was “Active”, the Activity [15] was “>=90%” and the Activity (A549 [16]) was “inactive”. For the same compound, the IC50 (SK-MEL-28) was 8.5 µM, the IC50 [17] was 6.7 µM and the Activity (A549 [18]) was “Active”. For the same compound, the IC50 [19] was 7.6 µM, the Activity (A549 [20]) was “Active” and the Activity (A549 [21]) was “Active”. The IC50 [22] was 5.1 µM, the MTD at 672 h [23] was over 80 mg/kg and the Activity (U-373MG ATCC [24]) was “Active”. The Activity (A549 [25]) was “>=90%”, the IC50 [26] was over 100 µM and the Activity (A549 [27]) was “Active”. For the same compound, the IC50 (B16-F10 [28]) was 6.3 µM.
